Assay outcomes deposited in PubChem BioAssay by several laboratories.
HTR2A ag: mouse Htr2a agonists via beta-arrestin recruitment, primary screen, cell-based, luminescence; 5-hydroxytryptamine receptor 2A (Mus musculus), P35363; CHO-K1 mHTR2A beta-arrestin complementation; percent of 30 µM serotonin response; activation, % at 7.6 µM; 360,000 tested, 0.66% active;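 active means activation above a run cutoff, the mean activation of all tested compounds plus 3 SD, cut at about 14% in these data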;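 further: 0% = plate median of compound wells and 100% = 30 µM serotonin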
Target sequence (P35363 whole entry, looked up): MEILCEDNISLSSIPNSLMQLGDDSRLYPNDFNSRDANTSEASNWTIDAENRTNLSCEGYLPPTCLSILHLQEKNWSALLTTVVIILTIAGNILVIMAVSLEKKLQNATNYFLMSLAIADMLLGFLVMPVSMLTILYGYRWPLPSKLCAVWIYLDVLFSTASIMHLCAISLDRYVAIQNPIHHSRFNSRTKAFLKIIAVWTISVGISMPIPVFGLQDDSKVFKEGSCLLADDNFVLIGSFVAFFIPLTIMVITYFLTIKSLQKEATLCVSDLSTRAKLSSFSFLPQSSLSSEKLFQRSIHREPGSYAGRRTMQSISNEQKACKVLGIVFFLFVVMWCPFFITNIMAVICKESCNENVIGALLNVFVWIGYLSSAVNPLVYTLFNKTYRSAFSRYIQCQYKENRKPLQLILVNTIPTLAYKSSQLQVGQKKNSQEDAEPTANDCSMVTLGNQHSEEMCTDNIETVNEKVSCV
AHR act: AHR activators, primary screen, cell-based, luminescence, luciferase reporter, human; Aryl hydrocarbon receptor (Homo sapiens), P35869; AHR-responsive luciferase reporter cells; activation, % at 5 µM; 320,000 tested, 2.5% active; in the data active means activation above about 47%;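 further: 0% = vehicle wells and 100% = reference agonist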
TbMetRS inhib: T. brucei MetRS inhibitors, primary screen, biochemical, luminescence; inhibition, % at 11.9 µM; purified T. brucei MetRS, ATP depletion, Kinase-Glo luminescence; 360,000 tested, 0.4% active;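 active means inhibition above a per-plate cutoff of the control wells' mean inhibition plus 3 SD, cut at about 5.5% in these data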;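 further: 0% = DMSO wells median and 100% = median of wells with control inhibitor compound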
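System: purified T. brucei MetRS enzyme / Detection: Kinase-Glo luciferase luminescence reporting remaining unconsumed ATP / Medium: HEPES buffer with MgCl2, KCl, DTT, spermine, BSA, pyrophosphatase / Replication: singlicate, one well per compound / Evaluation: percent inhibition relative to median high and low control wells / Schedule: 2 h aminoacylation at 25 °C after 15 min preincubation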
bovine MsrA act: bovine MsrA enzyme activators, primary screen, biochemical, absorbance, HTS. Methionine sulfoxide reductase A (Bos taurus). purified bovine MsrA, absorbance read-out. activation, % at 10.6 µM. 360,000 tested, 0.3% active. AID 602163, 2012; in the data active means activation above about 7.5%;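 further: 0% = vehicle and 100% = reference activator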
MsrA inhibitor: bovine MsrA enzyme inhibitors, primary screen, biochemical, absorbance, HTS; Methionine sulfoxide reductase A (Bos taurus); inhibition, % at 15.5 µM; 360,000 tested, 0.75% active; purified bovine MsrA, absorbance read-out; in the data active means inhibition above about 4.5%;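 further: 0% = vehicle wells with enzyme and 100% = reference inhibitor wells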
AI-2 QS modul: Vibrio harveyi AI-2 quorum sensing modulators, primary screen, JMH597 strain, luminescence/OD600 ratio. 300,000 tested, 0.4% active. Vibrio harveyi JMH597 AI-2 luminescence/OD600 ratio, 9 h; active compounds read low; strain lacks LuxN and CqsS sensors; 0 = neutral-control median. activity change, % at 7.5 µM; in the data active means activity change below about -75%, passing the limit was not always enough;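 further: luminescence divided by OD600 gain over 9 h not by final OD600 alone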
OPRM1 ag: OPRM1 agonists via beta-arrestin recruitment, confirmation, counter-screen for mouse HTR2A agonist project, cell-based, luminescence, single concentration; activation, % at 9.3 µM; 2,300 tested, 5.3% active; shares compounds with HTR2A ag; U2OS OPRM1 beta-arrestin PathHunter; DMSO 0%, DAMGO 9.3 µM 100%;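 active means mean activation above the mean of DMSO-only wells plus 3 SD, cut at about 0.5% in these data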
HTR2A ag conf: mouse HTR2A agonists, beta-arrestin recruitment, confirmation, cell-based, luminescence, CHO-K1 PathHunter, triplicate | shares compounds with HTR2A ag | DMSO 0%, 30 µM serotonin 100% | activation, % at 7.6 µM | 2,300 tested, 19% active;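 active means mean activation across triplicates above the hit threshold derived in the original primary screen, cut at about 15% in these data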
An asterisk follows results filed as active. A selection: hits, their analogues and other compounds. The true share with any hit is near 4.4%.

`Cc1[nH]c2ccccc2c1C(=O)COC(=O)C1CC(O)CN1S(=O)(=O)c1ccc(Cl)cc1` (centres undefined) gave HTR2A ag 15*, AHR act 11, TbMetRS inhib 0, bovine MsrA act -6, MsrA inhibitor 0, OPRM1 ag 0 and HTR2A ag conf 5.
Screening O=C(N[C@H](Cc1ccccc1)C(=O)NCC1CCCCC1)[C@H]1O[C@@H](n2ccc(=O)[nH]c2=O)[C@H](O)[C@@H]1O returned MsrA inhibitor 0.
Screening O=C1C=C(c2n[nH]nc2-c2ccccc2)C[C@@H](c2ccc(F)cc2)C1 returned HTR2A ag 15*, TbMetRS inhib 0, bovine MsrA act -2, MsrA inhibitor 1, OPRM1 ag -1 and HTR2A ag conf -4.
Screening CCOC(=O)N1CCC(c2cc(=O)n3[nH]cc(C(=O)OC)c3n2)CC1 returned HTR2A ag 20*, AHR act -1, TbMetRS inhib 0, bovine MsrA act -3, MsrA inhibitor 0, AI-2 QS modul 24, OPRM1 ag 0 and HTR2A ag conf 3.
`Cc1cccc(CN2CCN(c3ccccn3)CC2)c1` gave HTR2A ag 32*, AHR act -9, TbMetRS inhib 0, bovine MsrA act -2, MsrA inhibitor 0, AI-2 QS modul 26, OPRM1 ag -1 and HTR2A ag conf 92*.
C/C(=N/NC(=O)C1CCCN1C(=O)c1ccc([N+](=O)[O-])cc1)c1ccc(Br)cc1 (centres undefined) was read as HTR2A ag -5, TbMetRS inhib 1, bovine MsrA act -1, MsrA inhibitor 0 and AI-2 QS modul 27.
For CC(=O)c1ccc(-n2ccnc2)cc1 the results were HTR2A ag -1, AHR act 3, TbMetRS inhib 0, bovine MsrA act -1, MsrA inhibitor 0 and AI-2 QS modul 19.
Screening CCN1CCN(C(CNS(=O)(=O)c2ccc(OC)cc2)c2cccnc2)CC1 (centres undefined) returned HTR2A ag 15*, AHR act -5, TbMetRS inhib -1, bovine MsrA act -8, MsrA inhibitor 1, AI-2 QS modul 24, OPRM1 ag -1 and HTR2A ag conf -5.
Screening COc1cc(OC)c2c(-c3ccccc3)cc(=O)oc2c1C(CCN1CCN(c2ccccc2)CC1)c1ccc(N(C)C)cc1 (centres undefined) returned HTR2A ag 17*, AHR act 1, TbMetRS inhib 0, bovine MsrA act -3, MsrA inhibitor 2, AI-2 QS modul 40, OPRM1 ag -1 and HTR2A ag conf 22*.
For CSc1nc(C)c(C(=O)Nc2ccccc2)c(-c2ccco2)c1C#N the results were HTR2A ag 16*, AHR act 2, TbMetRS inhib 2, bovine MsrA act -7, MsrA inhibitor 0, AI-2 QS modul -2, OPRM1 ag 0 and HTR2A ag conf -3.
CCNC(=O)N1CCN(c2ccc(N3CCN(C(=O)NCC)[C@H](C)C3)c(C)c2)[C@@H](C)C1 was read as MsrA inhibitor 0.
For CCOC(=O)[C@H]1[C@H]2COc3ccc(C)cc3[C@@H]2N2C(=O)CN(Cc3ccco3)C(=O)[C@@]12C the results were HTR2A ag 15*, AHR act 1, TbMetRS inhib 0, bovine MsrA act -2, MsrA inhibitor 1, OPRM1 ag -1 and HTR2A ag conf -1.
`COc1ccc(C2=NO[C@@](CC(=O)O)(C(=O)Nc3ccc4c(c3)OCCO4)C2)cc1` gave HTR2A ag 16*, AHR act 2, TbMetRS inhib 0, bovine MsrA act -2, MsrA inhibitor 0, AI-2 QS modul 5, OPRM1 ag 1.0* and HTR2A ag conf 2.
For C=C(C)C(=O)OCC(O)COc1ccc(C(C)(C)c2ccc(OCC(O)COC(=O)C(=C)C)cc2)cc1 (centres undefined) the results were HTR2A ag 17*, AHR act -1, TbMetRS inhib 0, bovine MsrA act 7, MsrA inhibitor 1, AI-2 QS modul 12, OPRM1 ag 0 and HTR2A ag conf 2.
COc1ccc(Cl)cc1NS(=O)(=O)c1c(C)[nH]c(C)c1C(=O)N1CCCCC1 was read as HTR2A ag 3, AHR act 12, TbMetRS inhib 1, bovine MsrA act -1, MsrA inhibitor 1 and AI-2 QS modul 4.
`NC(=O)c1c(N)[nH]c(C(=O)c2ccccc2)c1-c1ccc(Cl)cc1Cl` gave MsrA inhibitor 1.
Screening COc1ccc(Nc2nc(OC)nc(OC)n2)cc1 returned HTR2A ag -1, AHR act 7, TbMetRS inhib -1, bovine MsrA act -4, MsrA inhibitor 0 and AI-2 QS modul -1.
Cc1ccc(-c2noc(Cn3cc(S(=O)(=O)N4CCCC4)ccc3=O)n2)cc1 was read as HTR2A ag 2, AHR act 3, TbMetRS inhib 0, bovine MsrA act -3 and MsrA inhibitor 0.
For C[C@H](O)[C@@H]1CN2CCc3c([nH]c4ccccc34)[C@@H]2C[C@@H]1N(C)C(=O)Nc1ccccc1 the results were HTR2A ag -5, TbMetRS inhib 2, bovine MsrA act -4 and MsrA inhibitor 0.
Cc1cc(C)cc(NC(=O)CCn2ccnc2)c1 was read as HTR2A ag -9, AHR act 22, TbMetRS inhib 0, bovine MsrA act -2, MsrA inhibitor -2 and AI-2 QS modul 22.
Screening Cc1ccc(S(=O)(=O)N/N=C/c2c(F)cccc2Cl)cc1 returned HTR2A ag 15*, AHR act 2, TbMetRS inhib -1, bovine MsrA act 2, MsrA inhibitor 1, AI-2 QS modul 40, OPRM1 ag -1 and HTR2A ag conf -3.
`O=C(Nc1ccccc1)c1ccc2ccccc2n1` gave HTR2A ag -3, AHR act 43, TbMetRS inhib 0, bovine MsrA act -7, MsrA inhibitor 1 and AI-2 QS modul 24.
For Cc1nc2ccc(S(=O)(=O)CCC(=O)NCc3ccc(Cl)cc3)cc2s1 the results were HTR2A ag 21*, TbMetRS inhib 1, bovine MsrA act -1, MsrA inhibitor -1, OPRM1 ag 0 and HTR2A ag conf -1.
